The results in this text go back to ChEMBL document CHEMBL4431315, “Jatrophane Diterpenoids as Modulators of P-Glycoprotein-Dependent Multidrug Resistance (MDR): Advances of Structure-Activity Relationships and Discovery of Promising MDR Reversal Agents” (J Med Chem, 2016).

Series [1] concerns the target T1, ATP-dependent translocase ABCB1 (Homo sapiens, UniProt P08183). Description: Inhibition of P-gp mediated efflux in adriamycin-resistant human HepG2 cells assessed as intracellular rhodamine-123 accumulation at 1 uM incubated in dark condition for 90 mins by flow cytometry. The series is classed as cell-based. The essentials: (§1)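 HepG2/ADR cells seeded at 5 × 10^5/well and given compound plus 10 μM Rho123 in the dark at 37 °C for 90 min. Cells washed twice in ice-cold PBS, resuspended in PBS, read by flow cytometry in FL1 (Em 525 nm). Fold of control = (treated fluorescence − background)/(Rho123-only fluorescence − background).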
(Flow cytometry measures light scatter and fluorescence of single cells or particles in a stream.)

In series [2] the target is T1, ATP-dependent translocase ABCB1. Nature of the series: Inhibition of P-gp mediated efflux in adriamycin-resistant human HepG2 cells assessed as intracellular rhodamine-123 accumulation at 10 uM incubated in dark condition for 90 mins by flow cytometry relative to control. The series is classed as cell-based. The essentials: as §1
Series [3] shares this target. Nature of the series: Inhibition of P-gp mediated efflux in adriamycin-resistant human HepG2 cells assessed as intracellular rhodamine-123 accumulation at 0.125 to 10 uM incubated in dark condition for 90 mins by flow cytometry. The series is classed as cell-based. The essentials: as §1
The subject of the next series is HepG2. Description: Cytotoxicity against adriamycin-resistant human HepG2 cells assessed as inhibition of cell proliferation after 48 hrs by MTT assay. The series is classed as functional, cell-based. The note with it: HepG2, 48 h. The method, boiled down:
(§2)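 Seeded at 5 × 10^3 cells/well with graded compound levels, DMSO as negative control, 48 h. MTT added for 4 h, formazan dissolved in DMSO, OD read at 570 nm (reference 630 nm). IC50 by nonlinear regression; triplicate samples.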
In general terms: Tetrazolium dyes change colour on reduction, which living cells bring about.

The subject of a further series is NCI/ADR-RES. Description: Intrinsic cytotoxicity against human MCF7/ADR cells assessed as inhibition of cell proliferation after 48 hrs by MTT assay. The series is classed as cell-based. The essentials: as §2
Series [4] addresses T1, ATP-dependent translocase ABCB1. Nature of the series: Inhibition of P-gp mediated efflux in adriamycin-resistant human HepG2 cells assessed as intracellular rhodamine-123 accumulation at 2 uM incubated in dark condition for 90 mins by flow cytometry relative to control. The series is classed as cell-based. The method, boiled down: as §1
Series [5] has the same target. Description: Inhibition of P-gp mediated efflux in adriamycin-resistant human HepG2 cells assessed as intracellular rhodamine-123 accumulation at 0.125 uM incubated in dark condition for 90 mins by flow cytometry relative to control. The series is classed as cell-based. The essentials:
as §1

T1 sequence (P08183 whole entry): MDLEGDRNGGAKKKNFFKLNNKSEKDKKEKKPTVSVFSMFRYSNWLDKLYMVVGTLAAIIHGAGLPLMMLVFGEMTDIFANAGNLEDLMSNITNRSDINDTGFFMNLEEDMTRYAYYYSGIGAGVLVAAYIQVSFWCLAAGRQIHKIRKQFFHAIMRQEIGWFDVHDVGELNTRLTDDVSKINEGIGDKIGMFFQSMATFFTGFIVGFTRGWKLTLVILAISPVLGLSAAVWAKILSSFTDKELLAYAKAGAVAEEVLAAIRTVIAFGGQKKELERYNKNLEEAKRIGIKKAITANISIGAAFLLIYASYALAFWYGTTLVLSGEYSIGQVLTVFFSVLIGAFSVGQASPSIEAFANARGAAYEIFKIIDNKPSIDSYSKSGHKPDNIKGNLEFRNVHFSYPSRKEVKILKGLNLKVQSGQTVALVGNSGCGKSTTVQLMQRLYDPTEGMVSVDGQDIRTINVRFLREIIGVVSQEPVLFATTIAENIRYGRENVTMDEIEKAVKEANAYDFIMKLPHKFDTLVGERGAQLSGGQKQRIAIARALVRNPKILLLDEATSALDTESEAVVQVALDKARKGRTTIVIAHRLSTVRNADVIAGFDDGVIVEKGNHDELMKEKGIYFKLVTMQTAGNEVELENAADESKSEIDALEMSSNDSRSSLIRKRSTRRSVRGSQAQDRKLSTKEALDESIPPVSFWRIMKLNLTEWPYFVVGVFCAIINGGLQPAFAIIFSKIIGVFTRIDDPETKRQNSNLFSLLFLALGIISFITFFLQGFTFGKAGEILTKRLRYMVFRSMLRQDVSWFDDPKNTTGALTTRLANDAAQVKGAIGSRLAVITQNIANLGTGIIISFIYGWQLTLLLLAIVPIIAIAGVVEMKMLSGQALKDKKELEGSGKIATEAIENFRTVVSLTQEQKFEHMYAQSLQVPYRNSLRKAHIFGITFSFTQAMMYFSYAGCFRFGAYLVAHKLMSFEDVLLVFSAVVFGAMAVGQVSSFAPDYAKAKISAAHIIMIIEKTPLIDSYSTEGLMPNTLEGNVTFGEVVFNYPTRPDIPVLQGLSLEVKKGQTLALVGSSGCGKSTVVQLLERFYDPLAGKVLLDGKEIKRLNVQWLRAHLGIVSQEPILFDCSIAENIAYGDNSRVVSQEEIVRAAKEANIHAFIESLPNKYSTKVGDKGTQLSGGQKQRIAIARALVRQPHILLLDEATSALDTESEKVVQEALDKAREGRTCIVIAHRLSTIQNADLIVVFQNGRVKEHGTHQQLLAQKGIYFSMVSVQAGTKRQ

On to `CC(=O)O/C1=C(\C)C(=O)[C@H]2[C@@H](OC(=O)c3ccccc3)[C@@H](C)[C@H](OC(C)=O)[C@]2(OC(C)=O)[C@H](OC(C)=O)/C(C)=C/CC(C)(C)[C@H](OC(C)=O)[C@H]1OC(C)=O`, for which the INH result in series [1] and in series [2] was “Active” throughout. As for `CC(=O)O[C@@H]1[C@@H](OC(C)=O)C(=O)/C(C)=C/[C@H]2[C@@H](OC(=O)c3ccccc3)[C@@H](C)[C@H](OC(C)=O)[C@]2(OC(C)=O)[C@H](OC(C)=O)[C@]2(C)O[C@H]2CC1(C)C`, the INH entry in series [2] is “Active”. For `CC(=O)O[C@@H]1C[C@@H](OC(=O)c2ccccc2)/C(C)=C/[C@H]2[C@@H](OC(=O)c3ccccc3)[C@@H](C)[C@H](O)[C@]2(O)[C@H](O)[C@](C)(O)/C=C/C1(C)C`, the INH entry in series [2] is listed as “Active”. With `C/C1=C\[C@H]2[C@@H](OC(=O)c3ccccc3)[C@@H](C)[C@H](O)[C@]2(O)[C@H](O)[C@](C)(O)/C=C/C(C)(C)[C@H](O)C[C@H]1O`, the INH result in series [3] is “Not Active”. The same measure, in the same setting: next, `C/C1=C\[C@H]2[C@@H](O)[C@@H](C)[C@H](O)[C@]2(O)[C@H](O)[C@](C)(O)/C=C/C(C)(C)[C@H](O)C[C@H]1O`: “Not Active”. Consider `CC(=O)O/C1=C(\C)[C@@H](O)[C@H]2[C@@H](OC(=O)c3ccccc3)[C@@H](C)[C@H](O)[C@]2(O)[C@H](O)/C(C)=C/CC(C)(C)[C@H](OC(C)=O)[C@H]1OC(C)=O`, for which the INH entry in series [3] is “Not Active”. `CC(=O)O[C@@H]1CC(=O)/C(C)=C/[C@H]2C=C(C)C(=O)[C@]2(OC(C)=O)[C@H](O)[C@](C)(O)/C=C/C1(C)C`: the INH entry in series [3] is “Not Active”. Regarding `CC(=O)O[C@@H]1C[C@@H](OC(=O)c2ccccc2)/C(C)=C/[C@H]2[C@@H](OC(=O)c3ccccc3)[C@@H](C)[C@H](OC(=O)c3cccs3)[C@]2(OC(C)=O)[C@H](O)[C@](C)(O)/C=C/C1(C)C`, in series [2], the INH result is reported as “Active”. Moreover, the IC50 in the series on HepG2 and in the series with NCI/ADR-RES was above 150 µM each time. As for `CC(=O)O[C@@H]1C[C@@H](OC(C)=O)C(C)(C)/C=C/[C@@](C)(O)[C@@H](O)[C@@]2(OC(C)=O)[C@@H](O)[C@H](C)[C@H](OC(=O)c3ccccc3)[C@@H]2/C=C/1C`, in series [2], the INH result is on record as “Active”.

For `CC(=O)O/C1=C(\C)[C@H]2O[C@](C)([C@@H](OC(C)=O)[C@]3(OC(C)=O)[C@@H]2[C@@H](OC(=O)c2ccccc2)[C@@H](C)[C@@H]3OC(C)=O)[C@H]2O[C@@H]2C(C)(C)[C@H](OC(C)=O)[C@H]1OC(C)=O`, the INH result in series [1] is “Active”. Besides, the FC in series [2] was 3.65. The half-inhibitory concentration (IC50) (commonly the midpoint of a concentration-inhibition curve) with HepG2 is 130 µM; in the series with NCI/ADR-RES, 55.6 µM. Consider `CC(=O)O[C@@H]1C[C@@H](OC(=O)c2ccccc2)/C(C)=C/[C@H]2[C@@H](OC(=O)c3ccccc3)[C@@H](C)[C@H](O)[C@]2(OC(C)=O)[C@H](OC(C)=O)[C@](C)(O)/C=C/C1(C)C`, for which the INH result in series [2] is recorded as “Active”. For `CC(=O)O[C@@H]1[C@@H](OC(C)=O)C(=O)/C(C)=C/C2=C[C@@H](C)[C@H](OC(C)=O)[C@]2(OC(C)=O)[C@H](OC(C)=O)/C(C)=C/CC1(C)C`, in series [3], the INH result is on record as “Not Active”. Still for that read-out and setting: the same measure for `CC(=O)O[C@@H]1[C@@H](O)C(=O)/C(C)=C/C2=C[C@@H](C)[C@H](OC(C)=O)[C@]2(OC(C)=O)[C@H](OC(C)=O)/C(C)=C/CC1(C)C`: “Not Active”. `CC(=O)O[C@@H]1C[C@@H](O)/C(C)=C/[C@H]2[C@@H](OC(=O)c3ccccc3)[C@@H](C)[C@H](O)[C@]2(OC(C)=O)[C@H](OC(=O)c2ccccc2)[C@](C)(O)/C=C/C1(C)C`: the INH entry in series [2] is listed as “Active”. As for `CC(=O)O[C@@H]1[C@@H](O)C(=O)/C(C)=C/C2=C[C@@H](C)[C@H](O)[C@]2(OC(C)=O)[C@H](O)/C(C)=C/CC1(C)C`, the INH entry in series [3] is recorded as “Not Active”. With `CC(=O)O[C@@H]1[C@@H](OC(C)=O)C(=O)/C(C)=C/[C@H]2[C@@H](OC(=O)c3ccccc3)[C@@H](C)[C@H](OC(C)=O)[C@]2(OC(C)=O)[C@H](OC(C)=O)/C(C)=C/CC1(C)C`, the INH result in series [2] was “Active”.

Take `CC(=O)O[C@@H]1C[C@@H](OC(=O)c2ccccc2)/C(C)=C/[C@H]2[C@@H](OC(=O)c3ccccc3)[C@@H](C)[C@H](OC(=O)c3ccccc3)[C@]2(OC(C)=O)[C@H](O)[C@](C)(O)/C=C/C1(C)C`: the INH result in series [1] and in series [2] was “Active” each time. The IC50 with HepG2 was above 150 µM; with NCI/ADR-RES, 64.2 µM. As for `CC(=O)O[C@@H]1C[C@@H](OC(=O)c2ccccc2)/C(C)=C/[C@H]2[C@@H](OC(=O)c3ccccc3)[C@@H](C)[C@H](OC(=O)c3ccco3)[C@]2(OC(C)=O)[C@H](O)[C@](C)(O)/C=C/C1(C)C`, in series [2], the INH result is recorded as “Active”. In addition, the IC50 in the series with HepG2 and with NCI/ADR-RES was above 150 µM each time. With `CC(=O)O[C@@H]1C[C@@H](OC(=O)c2ccccc2)/C(C)=C/[C@H]2[C@@H](OC(=O)c3ccccc3)[C@@H](C)[C@H](OC(=O)c3ccc(Br)cc3)[C@]2(OC(C)=O)[C@H](O)[C@](C)(O)/C=C/C1(C)C`, in series [2], the INH entry is given as “Active”. In addition, the IC50 was 81.3 µM with HepG2 and above 150 µM with NCI/ADR-RES.

As for `CC(=O)O[C@@H]1[C@@H](OC(C)=O)C(C)(C)C/C=C(\C)[C@@H](OC(C)=O)[C@]2(OC(C)=O)[C@@H](/C=C(\C)[C@@H]1OC(C)=O)[C@@H](OC(=O)c1ccccc1)[C@@H](C)[C@@H]2OC(C)=O`, the INH entry in series [2] is “Active”. Take `CC(=O)O[C@@H]1C[C@@H](OC(=O)c2ccccc2)/C(C)=C/[C@H]2[C@@H](OC(=O)c3ccccc3)[C@@H](C)[C@H](OC(C)=O)[C@]2(OC(C)=O)[C@H](O)[C@](C)(O)/C=C/C1(C)C`: the INH result in series [2] is listed as “Active”. Also, the IC50 was 93.3 µM with HepG2 and above 150 µM with NCI/ADR-RES.

`CC(=O)O[C@@H]1C[C@@H](O)/C(C)=C/[C@H]2[C@@H](OC(=O)c3ccccc3)[C@@H](C)[C@H](O)[C@]2(OC(C)=O)[C@H](O)[C@](C)(O)/C=C/C1(C)C`: the INH result in series [3] is reported as “Not Active”. Regarding `CC(=O)O/C1=C(\C)[C@H]2O[C@@](C)([C@@H](OC(C)=O)CC(C)(C)[C@H](OC(C)=O)[C@H]1OC(C)=O)[C@@H](OC(C)=O)[C@]1(OC(C)=O)[C@@H]2[C@@H](OC(=O)c2ccccc2)[C@@H](C)[C@@H]1OC(C)=O`, the FC in series [4] worked out at 3.07; in series [5] it was 1.81. In series [1], the INH entry is “Active”. Also, the IC50 with HepG2 and in the series on NCI/ADR-RES was above 150 µM throughout. As to `CC(=O)O/C1=C(\C)[C@@H](O)[C@H]2[C@@H](OC(=O)c3ccccc3)[C@@H](C)[C@H](OC(C)=O)[C@]2(OC(C)=O)[C@H](OC(C)=O)/C(C)=C/CC(C)(C)[C@H](OC(C)=O)[C@H]1OC(C)=O`, in series [2], the INH result was “Active”. For the compound `C/C1=C\[C@H]2[C@@H](OC(=O)c3ccccc3)[C@@H](C)[C@H](O)[C@]2(O)[C@H](O)[C@](C)(O)/C=C/C(C)(C)[C@H](O)C[C@H]1OC(=O)c1ccccc1`, the INH entry in series [3] is “Not Active”.
